This is an account of results in ChEMBL document CHEMBL4330067, “Synthesis and mechanistic studies of diketo acids and their bioisosteres as potential antibacterial agents” (Eur J Med Chem, 2019).

Data set [1] has as its system Klebsiella pneumoniae. Description: Antibacterial activity against Klebsiella pneumoniae ATCC 700603 after 24 hrs by broth dilution assay. The format is functional. To be noted: Klebsiella pneumoniae, 700603, 24 h. The gist of the method:
(§1)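 Broth dilution per NCCLS in nutrient broth, serial dilutions 1000 to 7.8 µg/mL, DMSO below 4% final. Inoculum approx. 2.5×10⁶ cells/mL, 37 °C with shaking at 150 rpm for 24 h. MIC taken as the lowest concentration with no visible growth. Ciprofloxacin served as positive control.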

For data set [2], the system named is Escherichia coli. Briefly: Anti-biofilm activity against Escherichia coli after 24 hrs by XTT assay. The format is functional, organism-based. Put shortly:
(§2)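 Biofilm XTT reduction assay: serial dilutions 1000 to 7.8 µg/mL in tryptic soy broth, inoculum approx. 5×10⁵ CFU/mL, 37 °C for 24 h static. Non-adherent cells removed by PBS wash, XTT added, 90 min at 37 °C in dark, absorbance at 490 nm. IC50 (50% inhibition of biofilm formation) read from dose-response curves.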

Data set [3] has as its system Enterococcus faecalis. Description: Antibacterial activity against Enterococcus faecalis MTCC 439 after 24 hrs by broth dilution assay. The format is functional. To be noted: MTCC 439, 24 h. Put shortly:
as §1

In data set [4] the test system is Streptococcus pneumoniae. Briefly: Induction of cellular damage in Streptococcus pneumoniae assessed as distorted cell membrane at MIC after 1 hr by TEM analysis. The format is functional, organism-based.
The test system of data set [5] is Escherichia coli. Description: Antibacterial activity against Escherichia coli MROB11 after overnight incubation. The format is functional. The gist of the method: (§3)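 Multidrug-resistant E. coli isolates in Luria broth, test range 8 to 1024 µg/mL (ciprofloxacin 0.49 to 63.3 µg/mL). Inoculum 10 µL of a 1000-fold diluted 0.1 OD600 culture, incubated overnight at 37 °C. OD read at 600 nm. % inhibition = (a−b)/a×100, with media and compound-colour blanks subtracted.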

In data set [6] the test system is CHO. Description: Cytotoxicity against CHO cells at 300 ug/mL after 48 hrs by MTT assay. The format is cell-based, Cricetulus griseus. Conditions: chinese hamster. The gist of the method: (§4)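 MTT assay: cells maintained in DMEM with 10% FBS and penicillin/streptomycin at 37 °C, 5% CO2. Seeded at approx. 2×10⁴ cells/well, 24 h before treatment, then exposed to 10 to 400 µg/mL for 48 h at 37 °C. MTT (5 mg/mL stock in PBS) added for 4 h, formazan dissolved in DMSO, A570 read. Triplicate wells; viability given relative to untreated cells.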
Background: Formazan colour is commonly taken as a measure of viable cells.

The nature of data set [7]: Inhibition of Enterococcus faecalis methionine aminopeptidase 1A using Met-AMC as substrate by Dixon method. Put shortly: (§5)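 Purified MetAP at 4 µM in 50 mM HEPES with 150 mM KCl and CoCl2 at 3 molar equivalents of enzyme. pH 7.5 for SpMetAP1a and EfMetAP1a, pH 8.0 for HsMetAP1b. Substrate L-Met-AMC at 50, 100 and 150 µM. Compounds (10 mM DMSO stocks) tested over 1 to 120 µM for % inhibition; Ki by Dixon method.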

For data set [8], the system named is Escherichia coli. Briefly: Antibacterial activity against Escherichia coli MRAE26 at 1024 ug/mL after 24 hrs by broth dilution assay relative to control. The format is functional. The gist of the method:
as §3
For orientation: Broth dilution looks for growth in wells or tubes with falling amounts of substance.

For data set [9], the system named is Escherichia coli. Description: Synergistic antibacterial activity against Escherichia coli MRAE33 assessed as fractional inhibitory concentration index after 18 hrs in presence of ciprofloxacin by checkerboard method. The format is functional. The gist of the method:
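Checkerboard combination with ciprofloxacin in Mueller-Hinton broth: compound 1024 to 16 µg/mL crossed with ciprofloxacin 128 to 2 µg/mL. Inoculum 5×10⁵ CFU/mL suspension, 18 h at 37 °C. Fractional inhibitory concentration index derived from the combination.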

The subject of data set [10] is Pseudomonas aeruginosa. Briefly: Bactericidal activity against Pseudomonas aeruginosa at sub-MIC after 10 hrs by spectrophotometric analysis. The format is functional, organism-based. Put shortly: (§6)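 Growth kinetics in 50 mL nutrient broth seeded at approx. 2×10⁶ cells/mL, compound at 2MIC, MIC and ½MIC, 37 °C at 160 rpm. Ciprofloxacin 10 µg/mL as positive control. 1 mL aliquots taken every 2 h from 0 to 22 h. Turbidity read at 600 nm and OD plotted against time.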

Data set [11] relates to Streptococcus pneumoniae. Briefly: Inhibition of Streptococcus pneumoniae methionine aminopeptidase 1A at 100 uM using Met-AMC as substrate relative to control. Put shortly: as §5
Data set [12] deals with Klebsiella pneumoniae. Briefly: Anti-biofilm activity against Klebsiella pneumoniae after 24 hrs by XTT assay. The format is functional, organism-based. The gist of the method: as §2
The subject of data set [13] is Escherichia coli. Briefly: Antibacterial activity against Escherichia coli MRAE33 at 1024 ug/mL after 24 hrs by broth dilution assay relative to control. The format is functional. The gist of the method: as §3
For data set [14], the system named is Escherichia coli. Briefly: Anti-biofilm activity against Escherichia coli assessed as poor cell density at 2MIC after 24 hrs by SEM analysis. The format is functional, organism-based.
The subject of data set [15] is Escherichia coli. Briefly: Antibacterial activity against Escherichia coli MRAE44 after overnight incubation. The format is functional. The gist of the method: as §3
Data set [16] concerns Escherichia coli. Briefly: Bactericidal activity against Escherichia coli at sub-MIC after 22 hrs by spectrophotometric analysis. The format is functional, organism-based. Put shortly: as §6
The test system of data set [17] is Escherichia coli. Briefly: Antibacterial activity against Escherichia coli MRC24 at 512 ug/mL after 24 hrs by broth dilution assay relative to control. The format is functional. The gist of the method: as §3
Data set [18] concerns Escherichia coli. Description: Antibacterial activity against Escherichia coli MRAE44 at 1024 ug/mL after 24 hrs by broth dilution assay. The format is functional, organism-based. Put shortly:
as §3

In data set [19] the test system is Pseudomonas aeruginosa. Description: Bactericidal activity against Pseudomonas aeruginosa at 1 to 2 times MIC after 24 hrs by spectrophotometric analysis. The format is functional, organism-based. The gist of the method:
as §6

A short description of data set [20]: Cytotoxicity against CHO cells assessed as cell viability at 100 ug/mL after 48 hrs by MTT assay relative to control. The format is cell-based, Cricetulus griseus. Conditions: chinese hamster, read-out: Activity. Put shortly: as §4
Data set [21] has as its system Enterococcus faecalis. Briefly: Anti-biofilm activity against Enterococcus faecalis after 24 hrs by XTT assay. The format is functional, organism-based. Put shortly:
as §2

For data set [22], the system named is Escherichia coli. Description: Synergistic antibacterial activity against Escherichia coli MRC17 assessed as fractional inhibitory concentration index after 18 hrs in presence of ciprofloxacin by checkerboard method. The format is functional. Put shortly: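 Checkerboard combination against MDR E. coli. Test agent gradient 1024–16 µg/mL crossed with ciprofloxacin 128–2 µg/mL in Mueller-Hinton broth. Wells were inoculated with a 5 × 10⁵ CFU/mL suspension and incubated 18 h at 37 °C. Interaction was expressed as the fractional inhibitory concentration index (FICI).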

SMILES strings stand for the structures. ≈ marks a conversion by molar mass, not a printed value. Calls of active or inactive are those of the source. No cut-off for these calls is given here.

Consider `Cc1c(C(=O)/C=C(\O)C(=O)N[C@H](C)C(=O)O)oc2ccc(Br)cc12`, for which the minimum inhibitory concentration (MIC) (commonly the lowest concentration that inhibits growth of the organism) in data set [1] came out at 500 µg/mL (≈ 1260 µM); in [3], 125 µg/mL (≈ 316 µM). Also, the IC50 – broadly, the concentration that gives 50% inhibition – in data set [2] was found to be 0.404 µg/mL (≈ 1.02 µM); in data set [12], 113 µg/mL (≈ 286 µM); in [21], 1240 µg/mL (≈ 3140 µM). For the same compound, the outcome in [4], in data set [10], in data set [14], in data set [16], in [18] and in [19] was Active. Further, the ICmax was 512 µg/mL in [5] and 1024 µg/mL in data set [15]. The Activity result is recorded as “Toxic” in [6], over 95% in [8], over 95% in data set [13] and 100% in [17]. In addition, the Ki (as a rule, a dissociation constant, usually derived from enzyme kinetics or from competition with a known ligand) in data set [7] was 11.9 µM. The “fractional inhibitory concentration index (FICI)” value was found to be 1.0156 in [9] and 1.5 in [22]. In addition, the inhibition (commonly how much of the control response was suppressed) in data set [11] was 98.2%. In addition, the viability at 48 h, 100 ug/mL in [20] was determined as 70%.
